Assay results published in ChEMBL document CHEMBL4049414, “Can We Make Small Molecules Lean? Optimization of a Highly Lipophilic TarO Inhibitor” (J Med Chem, 2017).
Values after ≈ are worked out from the molar mass of the structure shown. Active and inactive are the calls of the source. The rule behind the calls is not given here.

How the values were obtained:
[1] = test system: Staphylococcus aureus subsp. aureus COL; assay: Inhibition of methicillin-resistant Staphylococcus aureus COL TarO assessed as compound concentration required for potentiation of imipenem-mediated bacterial growth inhibition by 95% after 20 hrs
Method in brief: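 MRSA COL grown with compound in the presence of imipenem at 4 μg/mL. Growth read by OD600. The value is the minimum concentration that inhibits 95% of growth (sMITC95).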

[2] = Inhibition of TarO in methicillin-resistant Staphylococcus aureus membranes assessed as reduction in C55-P-P-GlcNAc production using C55-P as substrate in presence of UDP-GlcNAc by LC-MS analysis
[3] = test system: Staphylococcus aureus; assay: Growth inhibition of methicillin-resistant Staphylococcus aureus COL after 20 hrs
Method in brief: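 MRSA COL grown with compound alone, with no antibiotic added. Growth read by OD600. The value is the minimum concentration that inhibits 95% of growth (iMITC95).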

[4] = Inhibition of methicillin-resistant Staphylococcus aureus COL TarO assessed as suppression of bacteriophage K-mediated cell lysis; design: species or system Staphylococcus aureus subsp. aureus COL
[5] = Inhibition of methicillin-resistant Staphylococcus aureus COL TarO assessed as late stage targocil suppression after 20 hrs; design: species or system Staphylococcus aureus subsp. aureus COL
[6] = AUC (0 to 24 hrs) in mouse at 100 mg/kg, po; assay type: ADME, organism-based; design: time < 24 hr, dose 100 mg/kg, route oral; conditions: in vivo
[7] = species on record: Homo sapiens; assay: Inhibition of PAF (unknown origin) at 10 uM relative to control
[8] = biological target: Histamine H2 receptor (Homo sapiens) (UniProt P25021); assay: Inhibition of H2 receptor (unknown origin) at 10 uM relative to control
[9] = species on record: Homo sapiens; assay: Inhibition of TBOB binding to GABA-A receptor (unknown origin) at 10 uM relative to control
[10] = species on record: Homo sapiens; assay: Inhibition of adenosine transporter (unknown origin) at 10 uM relative to control
[11] = biological target: Cannabinoid receptor 1 (Homo sapiens) (UniProt P21554); assay: Inhibition of CB1 receptor (unknown origin) at 10 uM relative to control
[12] = biological target: Mitogen-activated protein kinase 3 (Homo sapiens) (UniProt P27361); assay: Inhibition of ERK1 (unknown origin) at 10 uM relative to control
[13] = Solubility of the compound in PBS buffer; assay type: physicochemical
[14] = Cmax in mouse blood at 50 mg/kg, sc; assay type: ADME, organism-based; design: dose 50 mg/kg, route subcutaneous
[15] = test system: Staphylococcus aureus; assay: (§1) Potentiation of imipenem-induced antibacterial activity against methicillin-resistant Staphylococcus aureus COL MB 5393 infected in neutropenic balb/c mouse assessed as log reduction in bacterial burden in kidney at 50 mg/kg, sc administered three times per day at 2, 5 and 8 hrs post challenge cotreated with imipenem measured 24 hrs post challenge; assay type: functional
[16] = Ratio of AUC (0 to x) in mouse spleen to AUC (0 to x) in mouse blood at 50 mg/kg, sc; assay type: ADME, organism-based; conditions: read-out: Ratio AUC
[17] = Clearance in rat at 1 mg/kg, iv; assay type: ADME, organism-based; conditions: in vivo
[18] = Tmax in mouse kidney at 50 mg/kg, sc; assay type: ADME, organism-based
[19] = test system: Staphylococcus aureus; assay: Potentiation of imipenem-induced antibacterial activity against methicillin-resistant Staphylococcus aureus COL MB 5393 infected in sc dosed neutropenic balb/c mouse assessed as reduction in bacterial burden in kidney administered three times per day at 2, 5 and 8 hrs post challenge cotreated with imipenem measured 24 hrs post challenge; assay type: functional, organism-based
[20] = AUC (0 to infinity) in mouse at 2 mg/kg, iv; assay type: ADME, organism-based; design: dose 2 mg/kg, time infinity, route intravenous; conditions: in vivo
[21] = test system: Staphylococcus aureus; assay: as §1, with “as” for “as log”, “12.5” for “50”; assay type: functional, organism-based
[22] = Ratio of Cmax in mouse spleen to Cmax in mouse blood at 50 mg/kg, sc; assay type: ADME, organism-based
[23] = Clearance in mouse at 2 mg/kg, iv; assay type: ADME, organism-based; conditions: in vivo
[24] = test system: Mus musculus; assay: Toxicity in mouse at 50 mg/kg, sc; assay type: organism-based; conditions: in vivo
[25] = Terminal half life in rat at 1 mg/kg, iv; assay type: ADME, organism-based; conditions: in vivo, read-out: beta t1/2 (converted)
[26] = Tmax in mouse liver at 50 mg/kg, sc; assay type: ADME, organism-based
[27] = Cmax in mouse spleen at 50 mg/kg, sc; assay type: ADME, organism-based; design: dose 50 mg/kg, route subcutaneous
[28] = AUC (0 to x) in mouse spleen at 50 mg/kg, sc; assay type: ADME, organism-based
[29] = Cmax in mouse liver at 50 mg/kg, sc; assay type: ADME, organism-based; design: dose 50 mg/kg, route subcutaneous
[30] = test system: Staphylococcus aureus; assay: Antibacterial activity against methicillin-resistant Staphylococcus aureus COL MB 5393 infected in neutropenic balb/c mouse assessed as reduction in bacterial burden in kidney at 12.5 to 50 mg/kg, sc administered three times per day at 2, 5 and 8 hrs post challenge measured 24 hrs post challenge; assay type: functional, organism-based
[31] = Tmax in mouse spleen at 50 mg/kg, sc; assay type: ADME, organism-based
[32] = AUC (0 to x) in mouse blood at 50 mg/kg, sc; assay type: ADME, organism-based
[33] = Cmax in mouse kidney at 50 mg/kg, sc; assay type: ADME, organism-based; design: dose 50 mg/kg, route subcutaneous
[34] = AUC (0 to x) in mouse kidney at 50 mg/kg, sc; assay type: ADME, organism-based
[35] = Tmax in mouse blood at 50 mg/kg, sc; assay type: ADME, organism-based
[36] = Terminal half life in mouse at 2 mg/kg, iv; assay type: ADME, organism-based; conditions: in vivo, read-out: beta t1/2 (converted)
[37] = AUC (0 to infinity) in rat at 1 mg/kg, iv; assay type: ADME, organism-based; design: dose 1 mg/kg, time infinity, route intravenous; conditions: in vivo
[38] = AUC (0 to x) in mouse lung at 50 mg/kg, sc; assay type: ADME, organism-based
[39] = test system: Staphylococcus aureus; assay: as §1, with “25” for “50”; assay type: functional
[40] = Cmax in mouse lung at 50 mg/kg, sc; assay type: ADME, organism-based; design: dose 50 mg/kg, route subcutaneous
[41] = Volume of distribution at steady state in mouse at 2 mg/kg, iv; assay type: ADME, organism-based; conditions: in vivo, read-out: Vdss
[42] = Tmax in mouse lung at 50 mg/kg, sc; assay type: ADME, organism-based
[43] = Volume of distribution at steady state in rat at 1 mg/kg, iv; assay type: ADME, organism-based; conditions: in vivo, read-out: Vdss
[44] = AUC (0 to x) in mouse liver at 50 mg/kg, sc; assay type: ADME, organism-based
[45] = test system: Staphylococcus aureus; assay: Antibacterial activity against methicillin-resistant Staphylococcus aureus COL MB 5393 infected in balb/c mouse assessed as reduction in bacterial burden in kidney at 5 mg/kg, sc administered 2 to 8 hrs post challenge measured 24 hrs post challenge; assay type: functional, organism-based

Sequence of Histamine H2 receptor (Homo sapiens) (P25021 whole entry): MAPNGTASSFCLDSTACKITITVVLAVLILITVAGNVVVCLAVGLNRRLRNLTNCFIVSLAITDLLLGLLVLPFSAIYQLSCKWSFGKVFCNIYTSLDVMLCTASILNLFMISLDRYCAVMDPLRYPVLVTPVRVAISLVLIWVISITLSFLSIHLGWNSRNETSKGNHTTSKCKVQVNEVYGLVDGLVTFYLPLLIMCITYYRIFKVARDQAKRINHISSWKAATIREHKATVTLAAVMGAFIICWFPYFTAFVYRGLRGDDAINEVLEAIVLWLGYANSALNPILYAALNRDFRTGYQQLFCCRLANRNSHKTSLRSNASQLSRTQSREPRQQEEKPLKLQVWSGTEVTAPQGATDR
Sequence of Mitogen-activated protein kinase 3 (Homo sapiens) (P27361 whole entry): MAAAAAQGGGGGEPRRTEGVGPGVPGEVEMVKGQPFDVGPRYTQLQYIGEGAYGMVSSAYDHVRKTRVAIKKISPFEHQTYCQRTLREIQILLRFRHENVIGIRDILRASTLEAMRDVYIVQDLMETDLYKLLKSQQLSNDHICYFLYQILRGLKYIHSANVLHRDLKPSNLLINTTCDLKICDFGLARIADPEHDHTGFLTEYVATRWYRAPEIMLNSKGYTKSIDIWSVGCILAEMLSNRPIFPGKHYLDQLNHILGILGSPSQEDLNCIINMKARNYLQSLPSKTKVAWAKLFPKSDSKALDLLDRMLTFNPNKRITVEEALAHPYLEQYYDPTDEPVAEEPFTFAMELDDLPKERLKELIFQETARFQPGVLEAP
Sequence of Cannabinoid receptor 1 (Homo sapiens) (P21554 whole entry): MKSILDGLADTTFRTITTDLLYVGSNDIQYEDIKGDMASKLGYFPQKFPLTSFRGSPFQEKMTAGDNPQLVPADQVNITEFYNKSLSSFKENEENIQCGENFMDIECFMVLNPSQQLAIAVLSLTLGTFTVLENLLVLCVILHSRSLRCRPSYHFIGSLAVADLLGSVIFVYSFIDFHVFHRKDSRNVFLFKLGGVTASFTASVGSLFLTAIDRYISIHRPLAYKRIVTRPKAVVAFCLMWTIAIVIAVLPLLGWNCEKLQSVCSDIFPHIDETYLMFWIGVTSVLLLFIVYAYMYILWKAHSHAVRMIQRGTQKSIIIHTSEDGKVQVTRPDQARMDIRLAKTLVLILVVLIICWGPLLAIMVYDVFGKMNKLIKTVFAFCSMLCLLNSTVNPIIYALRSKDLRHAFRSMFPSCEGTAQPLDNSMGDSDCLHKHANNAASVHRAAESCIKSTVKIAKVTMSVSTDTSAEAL

With C[C@H]1[C@@H](c2cc(C(F)(F)F)cc(C(F)(F)F)c2)OC(=O)N1C(=O)CCc1cccc2ccccc12 the MITC95 [1] was 15 nM, the IC50 [2] was 0.009 µM and the MITC95 [3] was over 200 µM.

Work on O=C(O)C[C@H]1[C@@H](c2cc(F)cc(C(F)(F)F)c2)OC(=O)N1C(=O)NCc1cncc2ccccc12 yielded an MITC95 [1] of over 200000 nM, an IC50 [2] of over 200 µM and an MITC95 [3] of over 200 µM.

For C[C@H]1[C@@H](c2cc(C(F)(F)F)cc(C(F)(F)F)c2)OC(=O)N1C(=O)Cc1cncc2ccccc12, the IC50 [2] was 2.5 µM and the MITC95 [3] was over 200 µM.

For C[C@H]1[C@@H](c2cc(C(F)(F)F)cc(C(F)(F)F)c2)OC(=O)N1CCC(=O)N1CCOc2ccccc21, the MITC95 [1] was over 200000 nM and the IC50 [2] was over 200 µM.

Compound O=C(NCc1cncc2cccnc12)N1C(=O)O[C@H](c2cc(C(F)(F)F)cc(C(F)(F)F)c2)[C@@H]1CO has an MITC95 [1] of 390 nM, an IC50 [2] of 0.142 µM and an MITC95 [3] of over 200 µM.

For C[C@H]1[C@@H](c2cc(C(F)(F)F)cc(C(F)(F)F)c2)OC(=O)N1C(=O)NCc1cncc2ccccc12, the IC50 [4] was 0.094 µM, the MITC95 [1] was 31 nM and the IC50 [5] was 0.191 µM. The IC50 [2] was 0.029 µM and the MITC95 [3] was over 200 µM.

With C[C@H]1[C@@H](c2ccccn2)OC(=O)N1C(=O)NCCc1cccc2ccccc12 the MITC95 [1] was over 200000 nM and the IC50 [2] was 16 µM.

Work on C[C@H]1[C@@H](c2cc(C(F)(F)F)cc(C(F)(F)F)c2)OC(=O)N1C(=O)CCc1cncc2ccccc12 yielded an AUC(0-t) at 24 h [6] of 1.7 µM·h, an inhibition [7] of over 50% and an inhibition [8] of over 50%. For the same compound, the inhibition [9] was over 50%, the inhibition [10] was over 50% and the MITC95 [1] was 23 nM. It also gave an inhibition [11] of over 50%, an IC50 [2] of 0.024 µM and an inhibition [12] of over 50%. It also gave an MITC95 [3] of over 200 µM.

With COc1cc(C(F)(F)F)cc([C@H]2OC(=O)N(C(=O)NCc3cncc4cccnc34)[C@H]2C)n1 the IC50 [4] was 0.6 µM, the solubility [13] was 32 µM (≈ 14.8 µg/mL) and the MITC95 [1] was 375 nM. For the same compound, the IC50 [5] was 0.2 µM, the IC50 [2] was 0.26 µM and the MITC95 [3] was over 200 µM.

With C[C@H]1[C@@H](c2cccc(C(F)(F)F)c2)OC(=O)N1C(=O)NCc1cncc2ccccc12 the Cmax [14] was 4.9 µM, the “log(activity)” value [15] was 2.5 and the Kp [16] was 6 to 8. The clearance [17] was 5.56 to 5.58 L/h/kg, the Tmax [18] was 1 h and the Activity [19] was “Dose-dependent effect”. For the same compound, the AUC(0-inf) [20] was 1.26 µM·h, the Activity [21] was “inactive” and the Kp [22] was 6 to 8. The clearance [23] was 3.66 to 3.68 L/h/kg, the Activity [24] was “Non-Toxic” and the half-life [25] was 1.7 h. It also gave a Tmax [26] of 1 h, a Cmax [27] of 29 µM and an MITC95 [1] of 250 nM. The AUC [28] was 75 µM·h, the Cmax [29] was 101 µM and the Activity [30] was “inactive”. The Tmax [31] was 1 h, the AUC [32] was 9.9 µM·h and the Cmax [33] was 95 µM. It also gave an AUC [34] of 336 µM·h, a Tmax [35] of 0.5 h and a half-life [36] of 6.4 h. For the same compound, the AUC(0-inf) [37] was 0.42 µM·h, the AUC [38] was 123 µM·h and the “log(activity)” value [39] was 2. For the same compound, the Cmax [40] was 43.7 µM, the Vd [41] was 13.1 to 13.5 L/kg and the Tmax [42] was 0.7 h. It also gave a Vd [43] of 6.6 L/kg, an IC50 [2] of 0.162 µM and an MITC95 [3] of over 200 µM. For the same compound, the AUC [44] was 322 µM·h.

For C[C@H]1[C@@H](c2cc(C(F)(F)F)cc(C(F)(F)F)c2)OC(=O)N1C(=O)Cc1cccc2ccccc12, the solubility [13] was under 1 µM, the MITC95 [1] was 900 nM and the IC50 [2] was 0.125 to 0.171 µM. The MITC95 [3] was over 200 µM.

In the case of COc1cc(C(F)(F)F)cc([C@H]2OC(=O)N(C(=O)NCc3cncc4ccccc34)[C@H]2CO)n1, the MITC95 [1] is reported as 360 nM, the IC50 [2] is reported as 0.08 µM and the MITC95 [3] is reported as over 200 µM.

With C[C@@H](O)[C@H]1C(=O)N2C(C(=O)O)=C(SCCNC=N)C[C@H]12 the Activity [45] was “inactive”.
